For data set [1], the system named is Mus musculus. Put plainly: Antiinflammatory activity in DBA/1 mouse collagen-induced arthritis model assessed as reduction in number of PMA/ionomycin-stimulated CD4+ T cells expressing IFNgamma at 50 ug/kg, sc administered 2 days prior to collagen challenge continued till day 21 post collagen challenge by flow cytometric analysis relative to control. It counts as functional, organism-based. The conditions noted are these: T-cell. The method in brief:
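CIA mice given test agent (1 μg/dose) or PBS subcutaneously on days −2, 0 and 21. Draining lymph node cells (10^6/mL) in complete RPMI were stimulated ± 50 ng/mL PMA plus 500 ng/mL ionomycin, with 10 μg/mL brefeldin A for 5 h at 37 °C. Cells were surface-stained for CD4, CD8 and γδ, fixed and permeabilized, then stained for intracellular IFNγ and IL-17A. Gating used isotype controls. Cell numbers per individual mouse; naive n = 7, treated groups n = 13.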
A general note: Flow cytometry measures light scatter and fluorescence of single cells or particles in a stream.

Data set [2] has as its system Mus musculus. Briefly: Antiinflammatory activity in DBA/1 mouse collagen-induced arthritis model assessed as effect on number of PMA/ionomycin-stimulated gammadelta+ T cells expressing IFNgamma at 50 ug/kg, sc administered 2 days prior to collagen challenge continued till day 21 post collagen challenge by flow cytometric analysis relative to control. It counts as functional, organism-based. The conditions noted are these: T-cell.

In data set [3] the target is T1, Toll-like receptor 4 (Mus musculus) (UniProt Q9QUK6).
T1 sequence (whole entry): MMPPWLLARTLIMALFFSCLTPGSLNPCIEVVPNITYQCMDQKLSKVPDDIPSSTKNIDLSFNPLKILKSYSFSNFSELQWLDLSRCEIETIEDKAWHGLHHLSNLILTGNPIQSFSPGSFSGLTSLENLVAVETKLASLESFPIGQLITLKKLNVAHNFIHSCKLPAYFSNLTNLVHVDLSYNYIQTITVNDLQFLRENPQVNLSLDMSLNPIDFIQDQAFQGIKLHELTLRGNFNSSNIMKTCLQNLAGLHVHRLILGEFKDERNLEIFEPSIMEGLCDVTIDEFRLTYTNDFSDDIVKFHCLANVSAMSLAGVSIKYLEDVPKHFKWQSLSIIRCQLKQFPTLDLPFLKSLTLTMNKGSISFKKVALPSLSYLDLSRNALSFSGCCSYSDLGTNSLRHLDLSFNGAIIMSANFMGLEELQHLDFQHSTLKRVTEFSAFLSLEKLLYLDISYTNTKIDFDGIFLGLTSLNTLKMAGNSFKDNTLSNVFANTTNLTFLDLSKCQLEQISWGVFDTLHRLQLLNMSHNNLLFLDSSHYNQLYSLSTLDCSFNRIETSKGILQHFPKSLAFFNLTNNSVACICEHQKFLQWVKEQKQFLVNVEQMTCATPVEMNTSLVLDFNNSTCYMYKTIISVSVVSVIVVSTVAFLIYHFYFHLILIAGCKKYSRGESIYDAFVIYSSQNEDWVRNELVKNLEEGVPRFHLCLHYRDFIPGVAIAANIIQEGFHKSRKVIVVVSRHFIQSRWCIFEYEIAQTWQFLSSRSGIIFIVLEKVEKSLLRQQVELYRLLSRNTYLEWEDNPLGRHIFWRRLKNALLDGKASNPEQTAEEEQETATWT
Put plainly: Inhibition of TLR4 in BALB/c mouse BMDM assessed as downregulation of LPS-stimulated IL-12p40 level at 5 ug/ml preincubated for 18 hrs followed by LPS challenge measured after 24 hrs by ELISA relative to control. The method in brief:
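BALB/c male bone marrow macrophages were differentiated 7 days with L929 supernatant (≥99% CD11b+/F4/80+). Cells were plated at 2 × 10^5/well in triplicate, rested overnight, and given compounds at 5 μg/mL for 18 h. They were then stimulated with 100 ng/mL S. minnesota LPS, 10 ng/mL Pam3CSK4 (BLP) or 0.01 μM CpG for 24 h. Supernatant IL-12p40 and IL-6 were measured by ELISA (sensitivity 16 pg/mL).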

For data set [4], the system named is Mus musculus. Put plainly: Antiinflammatory activity in DBA/1 mouse collagen-induced arthritis model assessed as reduction of disease incidence at 50 ug/kg, sc administered 2 days prior to collagen challenge continued till day 21 post collagen challenge. The data set is classed as functional, organism-based. In short, it runs like this: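 Collagen-induced arthritis mice were dosed subcutaneously (1 μg/dose) or given PBS on days −2, 0 and 21. Arthritis was scored clinically and hind paw width measured. Incidence was the % of mice with severity score ≥2 (cumulative) or ≥4 (high score). Results are mean ± SEM. Scores n = 13 per group, pooled from two experiments; paw width n = 7, from a single experiment.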

In data set [5] the target is T1, Toll-like receptor 4 (Mus musculus). Put plainly: Inhibition of TLR4-mediated NFkappaB p65 activation in LPS-stimulated BALB/c mouse BMDM at 5 ug/ml preincubated for 18 hrs followed by LPS challenge measured after 1 hr by TransAM ELISA. The method in brief: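 Bone marrow macrophages (4 × 10^6/well) had their medium changed after 24 h, were pretreated with compounds at 5 μg/mL for 18 h, then stimulated for 1 h with 100 ng/mL LPS, 10 ng/mL BLP or 1 μM CpG. Activated NFκB p65 in nuclear extracts was measured by TransAM ELISA in duplicate.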
Background: ELISA stands for enzyme-linked immunosorbent assay.

Data set [6] can be described thus: Cytotoxicity against LPS-stimulated BALB/c mouse BMDM assessed as loss of cell viability at 5 ug/mL preincubated for 18 hrs followed by LPS challenge measured after 24 hrs by 7-AAD staining-based flow cytometric analysis. In short, it runs like this:
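BALB/c bone marrow macrophages (2 × 10^5/well) were rested 24 h in complete RPMI, then given 5 μg/mL compound for 18 h. Cells were stained with 7-AAD for 10 min on ice and the dead fraction read by flow cytometry. One experiment is representative of two.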

Active and inactive are the calls of the source. Unless noted, the calls are words filed in the database; no cut-off is given here.

For the compound `CN(C)CCS(=O)(=O)Cc1ccc(Br)cc1`, the result in the data set on Mus musculus [1] and in the data set with Mus musculus [4] was Active. In addition, the outcome in the data set on Mus musculus [2] was inactive. Further, the inhibition result in data set [3] and in data set [5] was “Active” throughout. Further, the Activity result in data set [6] is given as “Non-toxic”.
